The subject of assay [1] is MTCC-96 (Staphylococcus aureus). As to the kind of experiment: Agar-disc diffusion, S. aureus. The class given is cell-based. As to conditions: MTCC96, read-out: Diameter of Growth Inhibition Zone, S. aureus. Background: In agar diffusion tests the substance spreads into inoculated agar from a disc or well.
Assay [2] deals with MTCC-1306 (Bacillus cereus). Kind of assay: Agar-disc diffusion, B. cereus. It counts as cell-based. Particulars: MTCC1306, read-out: Diameter of Growth Inhibition Zone, B. cereus.
Assay [3] relates to P. aeruginosa. Kind of assay: Minimal inhibitory concentration, P. aeruginosa. It counts as cell-based. Particulars: Pseudomonas aeruginosa, read-out: Minimal Inhibitory Concentration (MIC), P. aeruginosa. In a few lines: (§1)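 Agar disc diffusion against bacterial strains, following a previously reported method. Strains were P. aeruginosa MTCC-2453 and S. aureus MTCC-96. Test compounds were anthraquinone-linked coumarins. MIC was reported in µg/mL.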

In assay [4] the test system is E. coli. Kind of assay: Minimal inhibitory concentration, E. coli. The class given is cell-based. As to conditions: Escherichia coli, read-out: Minimal Inhibitory Concentration (MIC), E. coli.
Assay [5] concerns S. aureus. Kind of assay: Minimal inhibitory concentration, S. aureus. The class given is cell-based. Particulars: Staphylococcus aureus, read-out: Minimal Inhibitory Concentration (MIC), S. aureus. The procedure, abridged:
as §1

Assay [6] relates to MTCC-2453 (Pseudomonas aeruginosa). As to the kind of experiment: Agar-disc diffusion, P. aeruginosa. The class given is cell-based. As to conditions: MTCC2453, read-out: Diameter of Growth Inhibition Zone, P. aeruginosa.
Assay [7] has as its system recultured (Enterobacter aerogenes). As to the kind of experiment: Agar-disc diffusion, E. aerogenes. Particulars: Klebsiella aerogenes, read-out: Diameter of Growth Inhibition Zone, E. aerogenes. It counts as cell-based.
In assay [8] the test system is B. cereus. As to the kind of experiment: Minimal inhibitory concentration, B. cereus. It counts as cell-based. As to conditions: Bacillus cereus, read-out: Minimal Inhibitory Concentration (MIC), B. cereus.
Assay [9] concerns MTCC-739 (Escherichia coli). Kind of assay: Agar-disc diffusion, E. coli. It counts as cell-based. As to conditions: MTCC739, read-out: Diameter of Growth Inhibition Zone, E. coli.
Assay [10] has as its system Tyrosinase from mushrooms. As to the kind of experiment: Mushroom tyrosinase inhibition, L-dopa as substrate. It counts as biochemical. As to conditions: mean ± SD of three experiments.

Values after ≈ are worked out from the molar mass of the structure shown.

We go through 2 molecules from article PMC10864903 (Heliyon, 2024).

On to `O=C(O)c1cn(C2CC2)c2cc(N3CCNCC3)c(F)cc2c1=O` [Ciprofloxacin, ciprofloxacin], for which the zone of inhibition at 100 µg/disc turned out to be 25 mm in [1]; 22 mm in [2]; 26 mm in assay [6]; 30 mm in [7]; 27 mm in assay [9]. Besides, the MIC was determined as 1 mg/L (≈ 3.02 µM) in [3], 0.5 mg/L (≈ 1.51 µM) in assay [4], 1 mg/L (≈ 3.02 µM) in assay [5] and 2 mg/L (≈ 6.04 µM) in assay [8].

With `O=c1cc(CO)occ1O` [Kojic acid, kojic acid], in [10] (25 μg/mL), the “Tyrosinase inhibitory activity (%) at 25 μg/mL” value was 55.67 ± 0.12%. Besides, the “Tyrosinase inhibitory activity (%) at 50 μg/mL” value in [10] (50 μg/mL) turned out to be 68.62 ± 0.32%. The “Tyrosinase inhibitory activity (%) at 100 μg/mL” value in [10] (100 μg/mL) is listed as 85.54 ± 0.23%.

Broadly, the zone of inhibition is the extent of the growth-free halo in a diffusion test.
